Among the data in ChEMBL document CHEMBL4308898, “Synthesis and biological evaluation of arylpiperazine derivatives as potential anti-prostate cancer agents” (Bioorg Med Chem, 2019) are IC50 and inhibition values, retold here.

Calls of active or inactive are those of the source. No cut-off for these calls is given here. Some results are limits rather than exact numbers.

One assay deals with PC-3. The assay is described as follows: Antiproliferative activity against human PC3 cells after 24 hrs by CCK-8 assay. The assay is classed as functional, cell-based. To be noted: PC-3, 24 h. The procedure, abridged:
(§1)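 Media with 10% FBS plus penicillin/streptomycin: RPMI1640 (DU145), F12 (LNCaP), DMEM (PC-3). Log-phase cells seeded at 1 × 10^5 cells/mL and grown 24 h at 37 °C, 5% CO2, then given various compound concentrations for 24 h. CCK-8 added for 1 h, absorbance read at 450 nm. Inhibition = (1 − OD treated/OD control) × 100%. IC50 from linear regression; three independent experiments.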
On the technique in general: Tetrazolium assays rely on reduction of a dye to a coloured formazan, in cell work by metabolically active cells.

For a further assay, the system named is DU-145. The assay is described as follows: Antiproliferative activity against human DU145 cells after 24 hrs by CCK-8 assay. It counts as functional, cell-based. To be noted: DU-145, 24 h. In outline: as §1
The test system of another assay is LNCaP. The assay is described as follows: Antiproliferative activity against human LNCAP cells after 24 hrs by CCK-8 assay. The assay is classed as functional, cell-based. The procedure, abridged: as §1
Another assay relates to RWPE-1. Nature of the assay: Antiproliferative activity against human RWPE1 cells after 24 hrs by CCK-8 assay. The assay is classed as cell-based. To be noted: RWPE-1, 24 h. In outline:
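RWPE-1 grown in DMEM with 10% FBS, penicillin 100 U/mL and streptomycin 0.1 mg/mL at 37 °C, 5% CO2. Log-phase cells seeded at 1 × 10^5 cells/mL, cultured 24 h, then exposed to various compound concentrations for 24 h. CCK-8 added, 1 h at 37 °C, absorbance read at 450 nm. Inhibition = (1 − OD treated/OD control) × 100%. IC50 by linear regression of concentration-response curves. Three independent experiments.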

For a further assay, the target named is T1, Androgen receptor (Rattus norvegicus, UniProt P15207).
T1 sequence (P15207 whole entry): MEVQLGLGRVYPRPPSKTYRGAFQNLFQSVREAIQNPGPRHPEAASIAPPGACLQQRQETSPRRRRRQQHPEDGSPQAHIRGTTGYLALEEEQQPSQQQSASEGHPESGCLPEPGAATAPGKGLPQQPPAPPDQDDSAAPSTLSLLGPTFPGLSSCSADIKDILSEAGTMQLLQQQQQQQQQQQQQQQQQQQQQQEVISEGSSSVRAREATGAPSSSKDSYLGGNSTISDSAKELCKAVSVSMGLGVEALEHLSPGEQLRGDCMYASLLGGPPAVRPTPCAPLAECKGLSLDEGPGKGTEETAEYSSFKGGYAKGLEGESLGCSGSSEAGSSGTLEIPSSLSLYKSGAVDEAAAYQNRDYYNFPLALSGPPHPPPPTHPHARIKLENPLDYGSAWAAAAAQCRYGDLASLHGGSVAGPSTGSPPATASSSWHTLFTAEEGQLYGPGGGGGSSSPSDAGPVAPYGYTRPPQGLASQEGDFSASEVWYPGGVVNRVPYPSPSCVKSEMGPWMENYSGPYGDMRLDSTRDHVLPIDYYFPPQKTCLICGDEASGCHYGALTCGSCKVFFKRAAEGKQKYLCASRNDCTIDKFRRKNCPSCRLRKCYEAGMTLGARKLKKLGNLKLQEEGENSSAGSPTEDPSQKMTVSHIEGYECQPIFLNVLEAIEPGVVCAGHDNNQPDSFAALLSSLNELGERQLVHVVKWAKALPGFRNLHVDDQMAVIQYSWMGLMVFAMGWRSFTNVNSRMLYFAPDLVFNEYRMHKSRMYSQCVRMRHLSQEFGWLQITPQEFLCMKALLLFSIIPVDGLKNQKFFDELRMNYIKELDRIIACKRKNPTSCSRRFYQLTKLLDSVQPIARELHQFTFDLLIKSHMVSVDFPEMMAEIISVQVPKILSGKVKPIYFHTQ
The assay is described as follows: Displacement of fluormone-AL Green from His-tagged/GST-fused recombinant rat androgen receptor LBD expressed in insect cells measured after 4 hrs by fluorescence polarization assay. On the technique in general: Fluorescence polarisation rises when a labelled molecule tumbles more slowly, as on binding a larger partner.

In assay [1] the target is T2, Androgen receptor (Homo sapiens) (UniProt P10275).
T2 sequence (whole entry): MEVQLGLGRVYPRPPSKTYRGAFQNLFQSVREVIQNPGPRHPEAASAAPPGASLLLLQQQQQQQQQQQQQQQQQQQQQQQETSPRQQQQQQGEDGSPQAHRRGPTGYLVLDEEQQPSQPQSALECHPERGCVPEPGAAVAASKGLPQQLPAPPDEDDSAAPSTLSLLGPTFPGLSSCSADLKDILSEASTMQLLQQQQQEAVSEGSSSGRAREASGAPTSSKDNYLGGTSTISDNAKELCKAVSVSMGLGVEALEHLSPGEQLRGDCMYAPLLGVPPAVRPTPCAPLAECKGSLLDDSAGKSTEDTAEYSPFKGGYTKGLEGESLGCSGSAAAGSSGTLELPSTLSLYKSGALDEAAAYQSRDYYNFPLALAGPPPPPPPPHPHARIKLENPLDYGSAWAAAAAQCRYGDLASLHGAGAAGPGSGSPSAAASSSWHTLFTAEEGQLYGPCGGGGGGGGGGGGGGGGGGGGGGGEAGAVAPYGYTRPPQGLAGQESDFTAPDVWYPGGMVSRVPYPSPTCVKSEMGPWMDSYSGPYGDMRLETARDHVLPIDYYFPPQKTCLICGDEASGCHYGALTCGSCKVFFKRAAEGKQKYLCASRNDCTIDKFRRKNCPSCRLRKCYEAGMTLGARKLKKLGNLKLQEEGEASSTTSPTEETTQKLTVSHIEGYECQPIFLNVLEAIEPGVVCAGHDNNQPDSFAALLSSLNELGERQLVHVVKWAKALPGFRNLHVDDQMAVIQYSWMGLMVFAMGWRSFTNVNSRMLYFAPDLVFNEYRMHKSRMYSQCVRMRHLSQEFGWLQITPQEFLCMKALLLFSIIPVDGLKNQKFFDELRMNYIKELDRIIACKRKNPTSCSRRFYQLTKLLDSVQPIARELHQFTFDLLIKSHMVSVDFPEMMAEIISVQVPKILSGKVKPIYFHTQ
To be noted: at 10 µM.

As a reminder, the IC50 is the concentration that gives 50% inhibition. On to `COc1ccccc1OCCc1ccc(CN2CCN(c3ccccc3)CC2)cc1`, for which the IC50 with PC-3, in the assay with DU-145, with LNCaP and in the assay on RWPE-1 was > 50 µM throughout.

Consider `c1ccc(N2CCN(Cc3ccc(CCOc4cccc5c4CCCC5)cc3)CC2)cc1`, for which the IC50 in the assay on PC-3 was found to be 17.7 µM; in the assay with DU-145 it was 12.2 µM; with LNCaP it was 19.3 µM; in the assay on RWPE-1 it was 27.8 µM.

Take `FC(F)(F)c1ccccc1OCCc1ccc(CN2CCN(c3ccccc3)CC2)cc1`: the IC50 in the assay on PC-3 was > 50 µM; in the assay with DU-145, 9.43 µM; with LNCaP, 32.2 µM; in the assay on RWPE-1, > 50 µM.

By inhibition is commonly meant the share of the control response that was lost under treatment. Regarding `N#Cc1ccc(OCCc2ccc(CN3CCN(c4ccccc4)CC3)cc2)cc1`, the IC50 with PC-3 was 1.05 µM; in the assay on DU-145, 46.2 µM; in the assay with LNCaP, 43.6 µM; in the assay with RWPE-1 it was > 50 µM; at Androgen receptor it was 4.22 µM. This compound returned an inhibition in assay [1] of 47.2%.

As for `Cc1ccc(OCCc2ccc(CN3CCN(c4ccccc4)CC3)cc2)cc1`, the IC50 with PC-3 is 1.47 µM; with DU-145 it was 10.1 µM; with LNCaP, 5.62 µM; with RWPE-1, > 50 µM; on Androgen receptor, 3.66 µM. The inhibition in assay [1] was 54.7%.

Regarding `C[C@]12C=CC3=C4CCC(=O)C=C4CC[C@H]3[C@@H]1CC[C@@]2(C)O`, the inhibition entry in assay [1] was “inactive”.

With `Cc1ccc(OCCc2ccc(CN3CCN(c4ccccc4)CC3)cc2)cc1C`, the IC50 was 6.72 µM with PC-3, 15.6 µM with DU-145, 17.6 µM in the assay on LNCaP and 12.3 µM with RWPE-1.

`N#Cc1ccccc1OCCc1ccc(CN2CCN(c3ccccc3)CC2)cc1`: the IC50 in the assay on PC-3 was > 50 µM; in the assay with DU-145 it was 2.51 µM; in the assay on LNCaP, > 50 µM; with RWPE-1 it was > 50 µM. In addition, the inhibition in assay [1] is 32.1%.

`Cc1ccccc1OCCc1ccc(CN2CCN(c3ccccc3)CC2)cc1`: the IC50 was 15.1 µM with PC-3, 29.2 µM in the assay with DU-145, 34.9 µM with LNCaP and > 50 µM with RWPE-1.

`CC(C)c1ccc(OCCc2ccc(CN3CCN(c4ccccc4)CC3)cc2)cc1`: the IC50 with PC-3 is > 50 µM; with DU-145 it was 6.4 µM; with LNCaP it was > 50 µM; with RWPE-1, > 50 µM. Also, the inhibition in assay [1] came out at 40.2%.

In the case of `CCOc1ccc(OCCc2ccc(CN3CCN(c4ccccc4)CC3)cc2)cc1`, the IC50 is > 50 µM in the assay with PC-3, 14.2 µM with DU-145, > 50 µM in the assay with LNCaP and > 50 µM with RWPE-1.

With `N#Cc1ccc(OCCc2ccc(CN3CCN(c4ccccc4)CC3)cc2)c(F)c1`, the IC50 with PC-3 was > 50 µM; with DU-145, 0.77 µM; with LNCaP it was > 50 µM; in the assay with RWPE-1, > 50 µM. The same compound registered an inhibition in assay [1] of 24.5%.

On to `c1ccc(OCCc2ccc(CN3CCN(c4ccccc4)CC3)cc2)cc1`, for which the IC50 in the assay on PC-3 is 8.2 µM; in the assay on DU-145, 9.82 µM; in the assay on LNCaP, 6.67 µM; in the assay on RWPE-1, > 50 µM. In addition, the inhibition in assay [1] worked out at 40.6%.

`c1ccc(N2CCN(Cc3ccc(CCOc4cccc5ccccc45)cc3)CC2)cc1`: the IC50 in the assay with PC-3 stood at 4.72 µM; in the assay with DU-145, 16 µM; in the assay with LNCaP it was 8.92 µM; in the assay with RWPE-1, 12.2 µM. Moreover, in assay [1], the inhibition worked out at 32.5%.

Regarding `Cc1cc(C)cc(OCCc2ccc(CN3CCN(c4ccccc4)CC3)cc2)c1`, the half-inhibitory concentration (IC50) was 2.99 µM with PC-3, 3.44 µM with DU-145, 7.43 µM in the assay with LNCaP and 4.86 µM in the assay on RWPE-1. The same compound registered an inhibition in assay [1] of 16.7%.

Regarding `CC(C)(C)NC(=O)[C@H]1CC[C@H]2[C@@H]3CC[C@H]4NC(=O)C=C[C@]4(C)[C@H]3CC[C@]12C` [FINASTERIDE], the values for the half-maximal inhibitory concentration (IC50) with DU-145 and in the assay with LNCaP were 14.5 µM and 13.5 µM, respectively.

Consider `Clc1cc(Cl)cc(OCCc2ccc(CN3CCN(c4ccccc4)CC3)cc2)c1`, for which the half-inhibitory concentration (IC50) stood at 10.1 µM in the assay on PC-3, 13.2 µM in the assay with DU-145, 19.4 µM in the assay on LNCaP and 47.2 µM in the assay on RWPE-1.

Regarding `COc1ccccc1N1CCN(CC(O)COc2cccc3ccccc23)CC1` (stereo not drawn) [NAFTOPIDIL], the IC50 with RWPE-1 is > 50 µM.

Take `Clc1ccc(OCCc2ccc(CN3CCN(c4ccccc4)CC3)cc2)cc1Cl`: the IC50 with PC-3 was 23 µM; in the assay on DU-145 it was 5.36 µM; with LNCaP, 19.8 µM; with RWPE-1 it was > 50 µM. Moreover, the inhibition in assay [1] was 41.1%.

Turning to `Fc1ccc(OCCc2ccc(CN3CCN(c4ccccc4)CC3)cc2)cc1`, the IC50 with PC-3 is 5.7 µM; in the assay on DU-145, 6.86 µM; with LNCaP it was 7.83 µM; in the assay with RWPE-1, 4.62 µM. Also, in assay [1], the inhibition was found to be 35.1%.

In the case of `Brc1ccc(OCCc2ccc(CN3CCN(c4ccccc4)CC3)cc2)cc1`, the IC50 in the assay on PC-3 was 6.69 µM; in the assay on DU-145, 10.1 µM; in the assay on LNCaP it was 13.5 µM; in the assay with RWPE-1, 15.7 µM.

Consider `Brc1ccccc1OCCc1ccc(CN2CCN(c3ccccc3)CC2)cc1`, for which the IC50 with PC-3 is > 50 µM; in the assay on DU-145, 11.6 µM; with LNCaP, 41.9 µM; with RWPE-1, > 50 µM.

With `Fc1ccccc1OCCc1ccc(CN2CCN(c3ccccc3)CC2)cc1`, the IC50 in the assay with PC-3 came out at 48.8 µM; with DU-145 it was 7.21 µM; with LNCaP, 17.8 µM; in the assay on RWPE-1, 19.7 µM.

Take `CC(C)(C)c1ccc(OCCc2ccc(CN3CCN(c4ccccc4)CC3)cc2)cc1`: the IC50 in the assay on PC-3 was 4.86 µM; in the assay with DU-145, 28 µM; in the assay with LNCaP it was 17.9 µM; with RWPE-1, 21.1 µM.

Regarding `Clc1ccc(OCCc2ccc(CN3CCN(c4ccccc4)CC3)cc2)cc1`, the IC50 with PC-3 was determined as 3.59 µM; with DU-145, 9.2 µM; in the assay on LNCaP, 8.64 µM; in the assay with RWPE-1, 4.76 µM. The inhibition in assay [1] came out at 32.4%.

As to `Clc1ccccc1OCCc1ccc(CN2CCN(c3ccccc3)CC2)cc1`, the IC50 in the assay on PC-3 was > 50 µM; in the assay with DU-145, 38.6 µM; in the assay on LNCaP it was > 50 µM; in the assay on RWPE-1 it was > 50 µM.

On to `c1ccc(N2CCN(Cc3ccc(CCOc4ccc5c(c4)CCCC5)cc3)CC2)cc1`, for which the IC50 in the assay on PC-3 was > 50 µM; with DU-145, 40.4 µM; in the assay on LNCaP, > 50 µM; in the assay with RWPE-1, > 50 µM.
